Laboratory results as given in ChEMBL document CHEMBL1764966, “Trigonosins A-F, daphnane diterpenoids from Trigonostemon thyrsoideum” (J Nat Prod, 2011).
Structures can show the parent of a compound that is named as a salt.

Experiments:
Assay type in all cases: functional, cell-based
MCF7 = test: Cytotoxicity against human MCF7 cells assessed as inhibition of cell proliferation after 72 hrs by SRB assay; conditions: MCF7, 72 h
Summary of the method: (§1)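 Sulforhodamine B (SRB) read-out of proliferation inhibition. Cells (A549 lung adenocarcinoma; MCF-7 breast cancer) were seeded 24 h before treatment, then exposed continuously to a range of compound concentrations for 72 h. Inhibition rates were derived from the SRB signal. Adriamycin served as the positive control.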

A549 = test: Cytotoxicity against human A549 cells assessed as inhibition of cell proliferation after 72 hrs by SRB assay; conditions: A549, 72 h; summary of the method: as §1
HL-60 = test: Cytotoxicity against human HL60 cells assessed as inhibition of cell proliferation after 72 hrs by MTT assay; conditions: HL-60, 72 h
Summary of the method: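 HL-60 promyelocytic leukemia cells were plated 24 h ahead, then exposed continuously to varying compound concentrations for 72 h. Proliferation inhibition was determined by MTT assay. Adriamycin served as the positive control.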

| SMILES | IC50 (MCF7) | IC50 (A549) | IC50 (HL-60) |
| --- | --- | --- | --- |
| C=C(C)[C@@]1(OC(=O)c2ccccc2)[C@H](OC(C)=O)[C@@H]2[C@H](OC(C)=O)[C@]3(C)O[C@@]4([C@@H]3O)[C@@H](O)[C@@H](C)C[C@H]4[C@@]2(O)[C@H](C)[C@@H]1OC(C)=O [TRIGONOSIN D] | > 10 µM | > 10 µM | > 10 µM |
| COc1cccc2c1C(=O)c1c(O)c3c(c(O)c1C2=O)C[C@@](O)(C(=O)CO)C[C@@H]3O[C@H]1C[C@H](N)[C@H](O)[C@H](C)O1 [DOXORUBICIN HYDROCHLORIDE] | 0.15 µM | 0.41 µM | 0.13 µM |
| C[C@H]1[C@@H]2CC[C@@H]1[C@@H](OC(=O)c1ccccc1)/C=C/C=C/C(=O)O[C@H]1[C@@H](C)C[C@@H]3[C@]1(O)[C@H](O)[C@@]1(CO)O[C@H]1[C@H]1[C@H]4OC5(c6ccccc6)O[C@@H]([C@@H](C)[C@@]13O5)[C@@]4(O)[C@](C)(O)C2 [REDIOCIDE C] | > 10 µM | > 10 µM | > 10 µM |
| C=C(C)[C@@]12OC3(c4ccccc4)O[C@@H]1[C@@H]1[C@@H]4O[C@]4(C)[C@@H](O)[C@]4(O)C(=O)[C@@H](C)C[C@H]4[C@@]1(O3)[C@H](C)[C@@H]2OC(=O)c1ccccc1 [TRIGOXYPHIN B] | > 10 µM | > 10 µM | > 10 µM |
| C[C@H]1[C@@H]2CC[C@@H]1[C@H](OC(=O)c1ccccc1)/C=C/C=C/C(=O)O[C@H]1[C@@H](C)C[C@@H]3[C@]1(O)[C@H](O)[C@@]1(CO)O[C@H]1[C@H]1[C@H]4OC5(c6ccccc6)O[C@@H]([C@@H](C)[C@@]13O5)[C@@]4(O)[C@](C)(O)C2 [TRIGONOSIN E] | > 10 µM | > 10 µM | > 10 µM |
| C[C@H]1[C@@H]2CC[C@@H]1[C@@H](OC(=O)c1ccccc1)/C=C/C=C\C(=O)O[C@H]1[C@@H](C)C[C@@H]3[C@]1(O)[C@H](O)[C@@]1(CO)O[C@H]1[C@H]1[C@H]4OC5(c6ccccc6)O[C@@H]([C@@H](C)[C@@]13O5)[C@@]4(O)[C@](C)(O)C2 [TRIGONOSIN F] | > 10 µM | > 10 µM | > 10 µM |
| C=C(C)[C@@]12OC3(c4ccccc4)O[C@@H]1[C@@H]1[C@@H]4O[C@]4(C)[C@@H](O)[C@@]4(O)[C@@H](C[C@H](C)[C@@H]4O)[C@@]1(O3)[C@H](C)[C@@H]2OC(=O)c1ccccc1 [TRIGONOSIN A] | > 10 µM | > 10 µM | > 10 µM |
| C=C(C)[C@@]12OC3(c4ccccc4)O[C@@H]1[C@@H]1[C@@H]4O[C@]4(CO)[C@@H](O)[C@@]4(O)[C@@H](C[C@H](C)[C@@H]4O)[C@@]1(O3)[C@H](C)[C@@H]2OC(=O)c1ccccc1 [TRIGONOSIN B] | > 10 µM | > 10 µM | > 10 µM |
| C=C(C)[C@@]12OC3(c4ccccc4)O[C@@H]1[C@@H]1[C@@H]4O[C@]4(C)[C@@H](O)[C@]4(O)C(=O)C(C)=C[C@H]4[C@@]1(O3)[C@H](C)[C@@H]2OC(=O)c1ccccc1 [TRIGOXYPHIN A] | > 10 µM | > 10 µM | > 10 µM |
| C=C(C)[C@@]12OC3(c4ccccc4)O[C@@H]1[C@@H]1[C@H](O)[C@@](C)(O)[C@@H](O)[C@@]4(O)[C@@H](C[C@H](C)[C@@H]4O)[C@@]1(O3)[C@H](C)[C@@H]2OC(=O)c1ccccc1 [TRIGONOSIN C] | > 10 µM | > 10 µM | > 10 µM |
| CC(C)CC(=O)O[C@H]1/C=C/C=C/C(=O)O[C@H]2[C@@H](C)C[C@@H]3[C@]2(O)[C@H](O)[C@@]2(CO)O[C@H]2[C@H]2[C@H]4OC5(c6ccccc6)O[C@@H]([C@@H](C)[C@@]23O5)[C@@]4(O)[C@](C)(O)C[C@H]2CC[C@H]1[C@H]2C [REDIOCIDE A] | > 10 µM | > 10 µM | > 10 µM |
